Source: ChEMBL document CHEMBL4257584, “Sterol 14α-Demethylase Structure-Based Optimization of Drug Candidates for Human Infections with the Protozoan Trypanosomatidae” (J Med Chem, 2018)
Activity calls are given as the source filed them. No cut-off for these calls is given here.

Key:
[1] = Half life in human liver microsomes at 1 uM preincubated for 5 mins followed by NADPH addition and measured by LC/MS/MS analysis; assay type: ADME, microsome; conditions: microsomes, 1 µM
[2] = Intrinsic clearance in human liver microsomes at 1 uM preincubated for 5 mins followed by NADPH addition and measured after 45 mins by LC/MS/MS analysis; assay type: ADME, microsome; conditions: read-out: CLH
[3] = Intrinsic clearance in Sprague-Dawley rat liver microsomes at 1 uM preincubated for 5 mins followed by NADPH addition and measured after 45 mins by LC/MS/MS analysis; assay type: ADME, microsome; conditions: read-out: CLH
[4] = Half life in Sprague-Dawley rat liver microsomes at 1 uM preincubated for 5 mins followed by NADPH addition and measured by LC/MS/MS analysis; assay type: ADME, microsome; conditions: microsomes, 1 µM
[5] = Intrinsic clearance in CD1 mouse liver microsomes at 1 uM preincubated for 5 mins followed by NADPH addition and measured after 45 mins by LC/MS/MS analysis; assay type: ADME, microsome; conditions: read-out: CLH
[6] = Hepatic clearance in CD1 mouse liver microsomes at 1 uM preincubated for 5 mins followed by NADPH addition and measured after 45 mins by LC/MS/MS analysis; assay type: ADME, microsome
[7] = Half life in CD1 mouse liver microsomes at 1 uM preincubated for 5 mins followed by NADPH addition and measured by LC/MS/MS analysis; assay type: ADME, microsome; conditions: mouse, microsomes, 1 µM
[8] = Maximum plasma concentration in BALB/c mouse at 25 mg/kg, po via gavage by […]; assay type: ADME, organism-based; set-up: dose 25 mg/kg, route oral
Method in brief: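 Single oral gavage dose of 25 mg/kg in BALB/c mice; blood sampled at 1, 2, 4, 6, 10, 16, 24 h. Plasma is diluted in PBS with ketoconazole internal standard, extracted with 80% acetonitrile, dried and redissolved. Analysed by reversed-phase HPLC with UV at 291/250 nm, 0.1 μM detection limit. Lifetime is time until undetectable.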

[9] = Drug uptake in BALB/c mouse heart at 25 mg/kg, po via gavage measured after 4 hrs post dose by […]; assay type: ADME, organism-based; conditions: read-out: Drug uptake
Method in brief: (§1)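 BALB/c mice get a single oral gavage dose of 25 mg/kg; tissues are collected 4 h post-dose. About 100 mg tissue is diluted 5-fold in PBS and homogenized. Homogenate is extracted as for plasma (ketoconazole internal standard, acetonitrile extraction) and quantified by HPLC-UV at 291 nm, 0.1 μM detection limit, n=2.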

[10] = Drug uptake in BALB/c mouse lungs at 25 mg/kg, po via gavage measured after 4 hrs post dose by […]; assay type: ADME, organism-based, Lung; conditions: read-out: Drug uptake; method in brief: as §1
[11] = Drug uptake in BALB/c mouse spleen at 25 mg/kg, po via gavage measured after 4 hrs post dose by […]; assay type: ADME, organism-based; conditions: read-out: Drug uptake; method in brief: as §1
[12] = Drug uptake in BALB/c mouse liver at 25 mg/kg, po via gavage measured after 4 hrs post dose by […]; assay type: ADME, organism-based; conditions: read-out: Drug uptake; method in brief: as §1
[13] = biological target: Putative lanosterol 14-alpha-demethylase (Leishmania infantum) (UniProt A2TEF2); assay: Inhibition of Leishmania infantum CYP51 expressed in Escherichia coli using [3-3H]-obtusifoliol as substrate after 60 mins by LC-MS analysis
Method in brief: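 Reconstituted reaction: 1 μM purified CYP51, 2 μM T. brucei NADPH-P450 reductase, 100 μM dilauroylphosphatidylcholine, isocitrate dehydrogenase/isocitrate regeneration, 50 mM K phosphate pH 7.2, 10% glycerol. [3-3H]sterol substrate at 50 μM final (eburicol for T. cruzi; obtusifoliol for T. brucei and L. infantum) with inhibitor at 1.1 μM final. Preincubate 60 s at 37 °C, start with 100 μM NADPH, run 60 min, EtOAc extraction. Gives % inhibition of 14α-demethylation, triplicate, mean ± SD.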

[14] = biological target: Sterol 14-alpha demethylase (Trypanosoma cruzi (strain CL Brener), UniProt Q7Z1V1); assay: Binding affinity to Trypanosoma cruzi Y CYP51A expressed in Escherichia coli
Method in brief: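 Recombinant CYP51A from Y strain T. cruzi, expressed in E. coli and purified, titrated spectrally at 0.5 μM P450 in 5 cm path cuvettes with ligand over 0.1–1 μM. Type of absorbance change in difference spectra Δ(A430-A411) plotted against ligand concentration. Apparent Kd obtained by fitting to the Morrison quadratic tight-binding equation by nonlinear regression.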

[15] = biological target: Putative lanosterol 14-alpha-demethylase (Leishmania infantum, UniProt A2TEF2); assay: Binding affinity to Leishmania infantum CYP51 expressed in Escherichia coli
Method in brief: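 Purified E. coli-expressed L. infantum CYP51 at 0.5 μM is titrated with ligand at 0.1–1 μM in 5 cm path cuvettes. Difference-spectrum absorbance change Δ(A430−A411) is plotted against ligand concentration. Apparent Kd comes from a Morrison (quadratic) tight-binding fit by nonlinear regression.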

Trypanosoma cruzi = assay: Antiparasitic activity against GFP-expressing Trypanosoma cruzi Tulahuen amastigote formss infected in cardiomyocytes assessed as reduction in rate of parasite multiplication within infected cardiomyocytes measured at 72 hrs post infection by fluorescence microscopy; assay type: functional, organism-based
Method in brief: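 GFP-expressing trypomastigotes (Tulahuen or Y strain) infect cardiomyocyte monolayers at 10 parasites per cell, in DMEM + 10% FBS. Unbound parasites are washed off. At 24 h of infection, inhibitors at 0.5–25 nM in DMSO/DMEM are added and cultured 48 h. Read-out is at 72 h post-infection as GFP fluorescence (RFU) after PBS wash; microscopy uses paraformaldehyde fixation, DAPI and phalloidin stain. Triplicate.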

Mus musculus [16] = assay: Toxicity in Swiss Webster mouse assessed as effect on animal behavior at 200 mg/kg, po administered as single dose measured after 48 hrs; assay type: organism-based; conditions: in vivo
Method in brief: (§2)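 Swiss Webster mice (21–23 g, n=3) get a single oral 200 mg/kg dose, given as in the PK study. They are inspected for toxic and sub-toxic signs per OECD guidelines (behaviour, motility, neurological state, skin, fur), and body weight is tracked 0–48 h. At 48 h, mice are euthanized and organ weights are normalized to body weight. Blood is taken for haematology and plasma biochemistry.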

Mus musculus [17] = assay: Toxicity in Swiss Webster mouse assessed as effect on skin at 200 mg/kg, po administered as single dose measured after 48 hrs; assay type: organism-based; conditions: in vivo; method in brief: as §2
Mus musculus [18] = assay: Toxicity in Swiss Webster mouse assessed as effect on fur profile at 200 mg/kg, po administered as single dose measured after 48 hrs; assay type: organism-based; conditions: in vivo; method in brief: as §2
Mus musculus [19] = assay: Toxicity in Swiss Webster mouse at 200 mg/kg, po administered as single dose measured after 48 hrs measured at 48 hrs post dose; assay type: organism-based; conditions: in vivo; method in brief: as §2
[20] = Lipophilicity, log P of the compound; assay type: physicochemical; conditions: octanol/water
Mus musculus [21] = assay: Toxicity in Swiss Webster mouse assessed as alteration in body to organ ratio at 200 mg/kg, po administered as single dose measured after 48 hrs; assay type: organism-based; conditions: in vivo; method in brief: as §2
Mus musculus [22] = assay: Toxicity in Swiss Webster mouse assessed as effect on spleen weight at 200 mg/kg, po administered as single dose measured after 48 hrs; assay type: organism-based; conditions: in vivo; method in brief: as §2
Mus musculus [23] = assay: Toxicity in Swiss Webster mouse assessed as effect on kidney weight at 200 mg/kg, po administered as single dose measured after 48 hrs; assay type: organism-based; conditions: in vivo; method in brief: as §2
Mus musculus [24] = assay: Toxicity in Swiss Webster mouse assessed as effect on heart weight at 200 mg/kg, po administered as single dose measured after 48 hrs; assay type: organism-based; conditions: in vivo; method in brief: as §2
Mus musculus [25] = assay: Toxicity in Swiss Webster mouse assessed as effect on body weight at 200 mg/kg, po administered as single dose measured after 48 hrs; assay type: organism-based; conditions: in vivo; method in brief: as §2
Mus musculus [26] = assay: Toxicity in Swiss Webster mouse assessed as effect on biochemical plasma parameters at 200 mg/kg, po administered as single dose measured after 48 hrs; assay type: organism-based; conditions: in vivo; method in brief: as §2

Chain of Sterol 14-alpha demethylase (Q7Z1V1 whole entry): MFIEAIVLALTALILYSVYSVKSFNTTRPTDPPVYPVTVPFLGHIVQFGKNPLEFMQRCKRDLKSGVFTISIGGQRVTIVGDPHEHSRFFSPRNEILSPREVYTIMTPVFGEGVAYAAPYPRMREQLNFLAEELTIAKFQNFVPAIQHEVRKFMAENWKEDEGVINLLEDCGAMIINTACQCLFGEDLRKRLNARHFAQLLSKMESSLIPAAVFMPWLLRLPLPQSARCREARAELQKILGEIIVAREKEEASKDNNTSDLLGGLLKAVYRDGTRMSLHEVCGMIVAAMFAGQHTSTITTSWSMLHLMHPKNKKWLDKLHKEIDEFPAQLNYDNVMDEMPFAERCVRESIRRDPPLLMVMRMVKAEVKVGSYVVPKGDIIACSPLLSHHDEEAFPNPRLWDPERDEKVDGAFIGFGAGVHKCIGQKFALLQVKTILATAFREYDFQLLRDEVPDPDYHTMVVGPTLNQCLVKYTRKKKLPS
Chain of Putative lanosterol 14-alpha-demethylase (Leishmania infantum) (A2TEF2 1-480): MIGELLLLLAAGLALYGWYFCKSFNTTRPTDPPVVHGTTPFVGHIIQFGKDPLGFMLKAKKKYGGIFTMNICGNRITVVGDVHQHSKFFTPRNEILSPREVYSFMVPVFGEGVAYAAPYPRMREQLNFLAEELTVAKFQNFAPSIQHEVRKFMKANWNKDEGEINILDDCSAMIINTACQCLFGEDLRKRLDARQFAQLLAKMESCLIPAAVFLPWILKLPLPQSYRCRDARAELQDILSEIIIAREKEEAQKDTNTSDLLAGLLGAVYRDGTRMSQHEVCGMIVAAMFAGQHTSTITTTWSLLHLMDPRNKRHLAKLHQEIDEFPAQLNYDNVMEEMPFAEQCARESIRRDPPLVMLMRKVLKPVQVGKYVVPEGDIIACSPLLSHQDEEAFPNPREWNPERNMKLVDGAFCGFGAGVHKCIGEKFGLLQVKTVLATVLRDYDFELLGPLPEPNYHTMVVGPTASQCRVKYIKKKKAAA
Chain of Putative lanosterol 14-alpha-demethylase (A2TEF2 whole entry): as the sequence (A2TEF2 1-480) above

Compound: O=C(N[C@@H](Cn1ccnc1)c1c(F)cc(-c2ccc(F)cc2)cc1F)c1ccc(-c2nnc(-c3ccccc3)o2)cc1
- t1/2 [1]: 64 min
- CLint scaled at 1 µM [2]: 19.4 mL/min/kg
- CLint scaled at 1 µM [3]: 55.8 mL/min/kg
- t1/2 [4]: 50 min
- CLint scaled at 1 µM [5]: 237 mL/min/kg
- CLhep predicted at 1 µM [6]: 65.2 mL/min/kg
- t1/2 [7]: 23 min
- Cmax [8]: 25 µM
- concentration at 4 h [9]: 56 µM
- concentration at 4 h [10]: 57 µM
- concentration at 4 h [11]: 63 µM
- concentration at 4 h [12]: 120 µM
- inhibition [13]: Active
- Kd [14]: 8.4 nM
- Kd [15]: 24 nM
- EC50 (Trypanosoma cruzi): 0.5 nM
- Activity (Mus musculus [16]): Non-Toxic
- Activity (Mus musculus [17]): Non-Toxic
- Activity (Mus musculus [18]): Non-Toxic
- NOAEL (Mus musculus [19]): > 200 mg/kg
- logP [20]: 5.6
- Activity (Mus musculus [21]): Non-Toxic
- Activity (Mus musculus [22]): Non-Toxic
- Activity (Mus musculus [23]): Non-Toxic
- Activity (Mus musculus [24]): Non-Toxic
- Activity (Mus musculus [25]): Non-Toxic
- Activity (Mus musculus [26]): Non-Toxic
